Reference: ChEMBL document CHEMBL4699493, “Development of Bis-cyclic Imidazolidine-4-one Derivatives as Potent Antibacterial Agents” (J Med Chem, 2020)
In brackets after ≈: the same amount, converted by molar mass.

Experiments:
[1] = tested on: Staphylococcus epidermidis; assay: Antibacterial activity against methicillin-resistant Staphylococcus epidermidis RP62A; assay type: functional
Procedure, shortened: (§1)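 Broth microdilution in TSB. Strains were grown 16 h, subcultured 6 h to log phase, then diluted to 10^6 CFU/mL by OD600. Compound came from a 5 mg/mL DMSO stock diluted in TSB and serially diluted, top final concentration 25 μg/mL. MIC was the lowest concentration giving complete growth inhibition. Done ≥3 times in duplicate.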

Escherichia coli = assay: Antibacterial activity against Escherichia coli ATCC 25922; assay type: functional
Procedure, shortened: (§2)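 Broth microdilution in TSB. Stocks at 5 mg/mL in DMSO diluted with TSB to 100 μg/mL, then serially diluted; highest test concentration 25 μg/mL. Bacteria grown 16 h, subcultured 6 h to log phase, adjusted to 10^6 CFU/mL by OD600. MIC = lowest concentration giving complete growth inhibition. At least three repeats, each in duplicate.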

[2] = Hemolytic activity against mouse RBC measured after 1 hr by microplate reader analysis; assay type: ADME, cell-based, Erythrocyte; details: mouse red blood cells (erythrocytes)
Procedure, shortened: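 Mouse red blood cells collected by centrifugation (500–700g, 10 min), washed three times in PBS, and diluted 20-fold in PBS. Mixed with 2-fold serial dilutions of compound (starting at 1 mg/mL in PBS) and incubated 1 h at 37 °C. After centrifugation, supernatant absorbance read at 540 nm. % hemolysis calculated relative to PBS (0%) and 2% Triton (100%). At least three repeats in duplicate.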

Klebsiella pneumoniae = assay: Antibacterial activity against Klebsiella pneumoniae ATCC 13383; assay type: functional; procedure, shortened: as §2
Staphylococcus aureus [3] = assay: Antibacterial activity against methicillin-resistant Staphylococcus aureus ATCC 33591; assay type: functional; procedure, shortened: as §1
[4] = Selectivity ratio of HC50 for hemolytic activity against mouse RBC to MIC for methicillin-resistant Staphylococcus aureus; assay type: toxicity; details: mouse red blood cells (erythrocytes)
Procedure, shortened: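 Mouse RBCs were washed three times in PBS and diluted in 20 volumes of PBS. They were mixed with compound 2-fold serially diluted from 1 mg/mL in PBS, incubated 1 h at 37 °C, then centrifuged; supernatant read at A540. % hemolysis was calculated against PBS (0%) and 2% Triton (100%). Done ≥3 times in duplicate. HC50 was divided by the MRSA MIC.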

Staphylococcus aureus [5] = assay: Antibacterial activity against methicillin-resistant Staphylococcus aureus ATCC 33591 assessed as ratio of MIC after and before 13 serial passages; assay type: functional
Procedure, shortened: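 Serial-passage resistance test. A first MIC was run by TSB broth microdilution. Bacteria from the well after the last clear well were resuspended to about 10^6 CFU/mL for the next MIC. This was repeated for 13 passages.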

Structure (SMILES): CCCCCCCCCCCCCC(=O)N[C@@H](CCCCN)CN1CC(=O)N(c2ccc(N3CN(C[C@H](CCCCN)NC(=O)CCCCCCCCCCCCC)CC3=O)cc2)C1
- MIC [1]: > 25 µg/mL
- MIC (Escherichia coli): > 25 µg/mL
- HC50 at 1 h [2]: > 250 µg/mL
- MIC (Klebsiella pneumoniae): > 25 µg/mL
- MIC (Staphylococcus aureus [3]): > 25 µg/mL

Structure (SMILES): CCCCCCCCCCCC(=O)N[C@@H](CCCCN)CN1CC(=O)N(c2ccc(N3CN(C[C@H](CCCCN)NC(=O)CCCCCCCCCCC)CC3=O)cc2)C1
- MIC [1]: 2 µg/mL (≈ 2.38 µM)
- MIC (Escherichia coli): > 25 µg/mL
- selectivity ratio [4]: > 250
- HC50 at 1 h [2]: > 250 µg/mL
- MIC (Klebsiella pneumoniae): > 25 µg/mL
- MIC (Staphylococcus aureus [3]): 1 µg/mL (≈ 1.19 µM)

Structure (SMILES): N=C(N)NCCCC[C@@H](CN1CC(=O)N(c2ccc(N3CN(C[C@H](CCCCNC(=N)N)NC(=O)CC45C[C@H]6C[C@@H](C4)C[C@@H](C5)C6)CC3=O)cc2)C1)NC(=O)CC12C[C@H]3C[C@@H](C1)C[C@@H](C2)C3
- MIC [1]: 2 µg/mL (≈ 2.19 µM)
- MIC (Escherichia coli): > 25 µg/mL
- selectivity ratio [4]: 250
- HC50 at 1 h [2]: 250 µg/mL
- MIC (Klebsiella pneumoniae): > 25 µg/mL
- MIC (Staphylococcus aureus [3]): 1 µg/mL (≈ 1.1 µM)

Structure (SMILES): CCn1cc(C(=O)O)c(=O)c2cc(F)c(N3CCNCC3)cc21 [NORFLOXACIN]
- Ratio (Staphylococcus aureus [5]): > 22

Structure (SMILES): CCCCCCCC(=O)N[C@@H](CCCCN)CN1CC(=O)N(c2ccc(N3CN(C[C@H](CCCCN)NC(=O)CCCCCCC)CC3=O)cc2)C1
- MIC [1]: > 25 µg/mL
- MIC (Escherichia coli): > 25 µg/mL
- HC50 at 1 h [2]: > 250 µg/mL
- MIC (Klebsiella pneumoniae): > 25 µg/mL
- MIC (Staphylococcus aureus [3]): > 25 µg/mL

Structure (SMILES): CCCCCCCCCCCCCCCC(=O)N[C@@H](CCCCN)CN1CC(=O)N(c2ccc(N3CN(C[C@H](CCCCN)NC(=O)CCCCCCCCCCCCCCC)CC3=O)cc2)C1
- MIC [1]: > 25 µg/mL
- MIC (Escherichia coli): > 25 µg/mL
- HC50 at 1 h [2]: > 250 µg/mL
- MIC (Klebsiella pneumoniae): > 25 µg/mL
- MIC (Staphylococcus aureus [3]): > 25 µg/mL

Structure (SMILES): NCCCC[C@@H](CN1CC(=O)N(c2ccc(N3CN(C[C@H](CCCCN)NC(=O)Cc4ccc5ccccc5c4)CC3=O)cc2)C1)NC(=O)Cc1ccc2ccccc2c1
- MIC [1]: > 25 µg/mL
- MIC (Escherichia coli): > 25 µg/mL
- HC50 at 1 h [2]: > 250 µg/mL
- MIC (Klebsiella pneumoniae): > 25 µg/mL
- MIC (Staphylococcus aureus [3]): > 25 µg/mL

Structure (SMILES): CCCCCCCCCC(=O)N[C@@H](CCCCNC(=N)N)CN1CC(=O)N(c2ccc(N3CN(C[C@H](CCCCNC(=N)N)NC(=O)CCCCCCCCC)CC3=O)cc2)C1
- MIC [1]: 5 µg/mL (≈ 5.77 µM)
- MIC (Escherichia coli): > 25 µg/mL
- selectivity ratio [4]: 125
- HC50 at 1 h [2]: 125 µg/mL
- MIC (Klebsiella pneumoniae): 5 µg/mL (≈ 5.77 µM)
- MIC (Staphylococcus aureus [3]): 1 µg/mL (≈ 1.15 µM)

Structure (SMILES): CCCCCCCCCC(=O)N[C@@H](Cc1ccccc1)CN1CC(=O)N(c2ccc(N3CN(C[C@H](Cc4ccccc4)NC(=O)CCCCCCCCC)CC3=O)cc2)C1
- MIC [1]: > 25 µg/mL
- MIC (Escherichia coli): > 25 µg/mL
- HC50 at 1 h [2]: > 250 µg/mL
- MIC (Klebsiella pneumoniae): > 25 µg/mL
- MIC (Staphylococcus aureus [3]): > 25 µg/mL

Structure (SMILES): CCCCCCCCCC(=O)N[C@@H](CCCCN)CNCC(=O)Nc1ccc(NC(=O)CNC[C@H](CCCCN)NC(=O)CCCCCCCCC)cc1
- MIC [1]: 2 µg/mL (≈ 2.63 µM)
- MIC (Escherichia coli): > 25 µg/mL
- selectivity ratio [4]: > 125
- HC50 at 1 h [2]: > 250 µg/mL
- MIC (Klebsiella pneumoniae): > 25 µg/mL
- MIC (Staphylococcus aureus [3]): 2 µg/mL (≈ 2.63 µM)

Structure (SMILES): NCCCC(=O)N[C@@H](Cc1ccccc1)CN1CC(=O)N(c2ccc(N3CN(C[C@H](Cc4ccccc4)NC(=O)CCCN)CC3=O)cc2)C1
- MIC [1]: > 25 µg/mL
- MIC (Escherichia coli): > 25 µg/mL
- HC50 at 1 h [2]: > 250 µg/mL
- MIC (Klebsiella pneumoniae): > 25 µg/mL
- MIC (Staphylococcus aureus [3]): > 25 µg/mL

Structure (SMILES): CCCCCC(=O)N[C@@H](CCCCN)CN1CC(=O)N(c2ccc(N3CN(C[C@H](CCCCN)NC(=O)CCCCC)CC3=O)cc2)C1
- MIC [1]: > 25 µg/mL
- MIC (Escherichia coli): > 25 µg/mL
- HC50 at 1 h [2]: > 250 µg/mL
- MIC (Klebsiella pneumoniae): > 25 µg/mL
- MIC (Staphylococcus aureus [3]): > 25 µg/mL

Structure (SMILES): NCCCC[C@@H](CN1CC(=O)N(c2ccc(N3CN(C[C@H](CCCCN)NC(=O)CC45C[C@H]6C[C@@H](C4)C[C@@H](C5)C6)CC3=O)cc2)C1)NC(=O)CC12C[C@H]3C[C@@H](C1)C[C@@H](C2)C3
- MIC [1]: > 25 µg/mL
- MIC (Escherichia coli): > 25 µg/mL
- HC50 at 1 h [2]: > 250 µg/mL
- MIC (Klebsiella pneumoniae): > 25 µg/mL
- MIC (Staphylococcus aureus [3]): > 25 µg/mL

Structure (SMILES): O=C(O)c1cn(C2CC2)c2cc(N3CCNCC3)c(F)cc2c1=O [CIPROFLOXACIN]
- MIC [1]: 0.15 µg/mL (≈ 0.453 µM)
- MIC (Escherichia coli): 0.07 µg/mL (≈ 0.211 µM)
- MIC (Klebsiella pneumoniae): 0.3 µg/mL (≈ 0.905 µM)
- MIC (Staphylococcus aureus [3]): 0.15 µg/mL (≈ 0.453 µM)
